These results are taken from ChEMBL document CHEMBL1681681, “Synthesis and anti-migrative evaluation of moverastin derivatives” (Bioorg Med Chem Lett, 2011).

For test [1], the target named is Protein farnesyltransferase (Homo sapiens, UniProt P49354+P49356). The test can be described thus: Inhibition of protein farnesyltransferase from human EC17 cells using [3H]FPP and […]-H-Ras. It is filed as cell-based. Summed up:
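FTase is partially purified from EC17 cells. It is incubated with [3H]-farnesylpyrophosphate plus recombinant GST-H-Ras as substrates, with or without test compound. Compounds are tested up to 100 µM.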

Test [2] is described as follows: Cytotoxicity against human EC17 cells assessed as cell viability by trypan blue dye. It is filed as cell-based. Summed up: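 EC17 cells are tested for viability by trypan blue dye exclusion. The 50% inhibitory concentration for viability is estimated from this assay.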
Test [3] is described as follows: Antimigratory activity against human EC17 cells assessed as inhibition of migration after 24 hrs by chemotaxis cell chamber assay. The class given is functional, cell-based. As to conditions: EC17, 24 h. A digest of the protocol:
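Chemotaxis chamber: EC17 cells in upper chamber with graded compound concentrations; lower chamber holds EC17-conditioned medium (from 24 h cultures in RPMI1640 + 1% FBS) as chemoattractant. After 24 h, cells migrated through the filter to its lower side are counted. Counts are mean SD of five fields. IC50 is derived from these counts.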

One may read the IC50 as the concentration at which inhibition is half-maximal. `C=C(CCC1CCCCC1)C(O)Cc1c(O)cc(C)c(C=O)c1O` (centres undefined): the figures for the IC50 in test [1], in test [2] and in test [3] were more than 100 µM, 87 µM and 8.43 µM, respectively.
On the same counts, the results for `C=C(CC/C=C(\C)CCC=C(C)C)C(O)Cc1c(O)cc(C)c(C=O)c1O` (centres undefined) are more than 100 µM, more than 80 µM and 7.53 µM.
Consider `C=C(C)C(O)Cc1c(O)cc(C)c(C=O)c1O` (centres undefined), for which the IC50 in test [1] is more than 100 µM; in test [2], more than 130 µM; in test [3], 30 µM.
On the same counts, the results for `C=C(CCc1c(C)cccc1C)C(O)Cc1c(O)cc(C)c(C=O)c1O` (centres undefined) are more than 100 µM, 45 µM and 10.6 µM.
On the same counts, the results for `C=C(CCC12CC3CC(CC(C3)C1)C2)C(O)Cc1c(O)cc(C)c(C=O)c1O` (centres undefined) are more than 100 µM, 55 µM and 6.52 µM.
On the same counts, the results for `C=C(CC[C@@]1(C)[C@H](C)CCC(=O)[C@@H]1C)C(O)Cc1c(O)cc(C)cc1O` (some centres undefined) are more than 100 µM, more than 28 µM and 21.4 µM.
`C=C(CC[C@H]1[C@@H](C)CCCC1(C)C)C(O)Cc1c(O)cc(C)c(C=O)c1O` (relative stereo): the IC50 in test [1] was 14.7 µM; in test [2] it was 46 µM; in test [3] it was 1.98 µM.
Take `Cc1cc(O)c(CC(O)C(C)CC[C@H]2[C@@H](C)CCCC2(C)C)c(O)c1C=O` (relative stereo): the IC50 is more than 100 µM in test [1], 16 µM in test [2] and 2.12 µM in test [3].
On the same counts, the results for `C=C(CC[C@H]1[C@@H](C)CCCC1(C)C)C(=O)Cc1c(O)cc(C)c(C=O)c1O` (relative stereo) are more than 100 µM, 18 µM and 4.41 µM.
On the same counts, the results for `Cc1cc(O)c2c(c1C=O)OCC(CC[C@H]1[C@@H](C)CCCC1(C)C)=CC2` (relative stereo) are more than 100 µM, 18 µM and 2 µM.
`C=C(CC[C@H]1[C@@H](C)CCCC1(C)C)C(O)Cc1c(OC)cc(C)c(C=O)c1O` (relative stereo): the IC50 is more than 100 µM in test [1], 18 µM in test [2] and 4.57 µM in test [3].
On the same counts, the results for `C=C(CC[C@H]1[C@@H](C)CCCC1(C)C)C(O)Cc1c(O)cc(C)cc1O` (relative stereo) are more than 100 µM, 17 µM and 2.17 µM.
On the same counts, the results for `C=C(CC[C@@]1(C)[C@H](C)CCC(=O)[C@@H]1C)[C@H](O)Cc1c(O)cc(C)c(C=O)c1O` [MOVERASTIN A] are more than 100 µM, more than 77 µM and 7.22 µM.
